Marks after values point to notes of the source that are not given here.
Experiments:
[1] = Incubation of 14C‐3‐NOP in liver fractions; type: in vitro ADME; details: Beagle, dog, liver S9
Procedure, shortened: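 14C-labelled test compound was incubated with or without NAD+ in liver S9, cytosol and microsomes from Sprague–Dawley rat, Wistar Han rat, Beagle dog and human. Aliquots were taken at several time points and the proteins precipitated. Supernatants were analysed by liquid scintillation counting and radio-HPLC, and half-life was derived from the time course.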

[2] = tested on: Holstein Friesian dairy cows; assay: Tolerance study in dairy cows; type: in vivo; details: for Dry matter intake: 56 days
[3] = tested on: Salmonella Typhimurium (TA98, TA100, TA1535 and TA1537) and Escherichia coli WP2uvrA; assay: Bacterial reverse mutation assays; type: cell-based; details: up to 5,000 μg/plate, with or without S9‐mix
[4] = tested on: human peripheral blood lymphocytes; assay: In vitro micronucleus assay; type: cell-based
[5] = tested on: L5178Y TK +/− mouse lymphoma; assay: L5178Y TK+/− mouse lymphoma assay; type: cell-based; details: up to 1,211 μg/mL, presence and absence of S9‐mix
[6] = tested on: Wistar rats; assay: 52‐week oral gavage study; type: in vivo
[7] = Skin irritation study
[8] = Eye irritation study
[9] = Octanol–water partition coefficient; type: physicochemical
[10] = Overall NOAEL and health‐based guidance value
[11] = tested on: dairy cows, beef cattle and sheep; details: 100 mg 3‐NOP/kg DMI; cited from earlier work
[12] = tested on: human lymphoblastoid TK6 cells; assay: In vitro micronucleus assay; details: with and without S9, up to 1,220 μg/mL
[13] = Third in vitro rumen fluid trial; details: 39°C
[14] = Third in vitro rumen fluid trial; details: 39°C; remark: listed apart in the source
[15] = Incubation of; details: for 3‐NOP concentration remaining at t = 24 h: 38°C
[16] = 90.2 mg 3‐NOP/kg feed DM (× 0.8)
[17] = 106.8 mg 3‐NOP/kg feed DM (× 1)
[18] = 220.4 mg 3‐NOP/kg feed DM (× 2)

Q: With `O=[N+]([O-])OCCCO` [3‐NOP, propan‐1,3‐diol‐mononitrate] as the compound, how does the half-life [1] read?
A: 1.1 h

Q: And the ALT [2, 16]?
A: 27* U/L

Q: And the Albumin [2, 16]?
A: 36 g/L

Q: And the Amylase [2, 16]?
A: 34 U/L

Q: What about the Body weight [2, 16] of the same compound?
A: 676 kg

Q: And the Body weight change [2, 16]?
A: 43.6 kg

Q: What about the Fat yield [2, 16] of the same compound?
A: 0.81 kg/day

Q: What about the Fibrinogen [2, 16] of the same compound?
A: 0.88 g/L

Q: What about the Haematocrit [2, 16] of the same compound?
A: 28* %

Q: What about the “Haemoglobin d56” value [2, 16] of the same compound?
A: 110 g/L

Q: What about the “LDH d56” value [2, 16] of the same compound?
A: 1249 U/L

Q: What about the Mean corpuscular haemoglobin [2, 16] of the same compound?
A: 16.5* pg

Q: What about the Milk yield [2, 16] of the same compound?
A: 28.7 kg/day

Q: What about the “Monocytes d5” value [2, 16] of the same compound?
A: 4.8e+08 L⁻¹

Q: And the “Monocytes d56” value [2, 16]?
A: 3.1e+08 L⁻¹

Q: And the Ovary absolute size [2, 16]?
A: 31.9 g

Q: What about the Ovary relative size [2, 16] of the same compound?
A: 0.048 g per kg final bw

Q: What about the Protein yield [2, 16] of the same compound?
A: 0.92 kg/day

Q: What about the Prothrombin time [2, 16] of the same compound?
A: 27.3* s

Q: What about the Red blood cells [2, 16] of the same compound?
A: 6.52* ×10^12/L

Q: And the Water consumption [2, 16]?
A: 95.9 kg/day

Q: And the Dry matter intake [2, 16]?
A: 22.9 kg/day

Q: What about the ALT [2, 17] of the same compound?
A: 27* U/L

Q: And the Albumin [2, 17]?
A: 36 g/L

Q: And the Amylase [2, 17]?
A: 34 U/L

Q: What about the Body weight [2, 17] of the same compound?
A: 675 kg

Q: What about the Body weight change [2, 17] of the same compound?
A: 42.2 kg

Q: And the Ca [2, 17]?
A: 2.47* mmol/L

Q: And the Energy corrected milk [2, 17]?
A: 22.7 kg/day

Q: What about the Fat yield [2, 17] of the same compound?
A: 0.74 kg/day

Q: What about the Fibrinogen [2, 17] of the same compound?
A: 0.93 g/L

Q: What about the Haematocrit [2, 17] of the same compound?
A: 28* %

Q: And the “Haemoglobin d56” value [2, 17]?
A: 109 g/L

Q: What about the “LDH d56” value [2, 17] of the same compound?
A: 1245 U/L

Q: What about the Milk yield [2, 17] of the same compound?
A: 27.5 kg/day

Q: And the “Monocytes d5” value [2, 17]?
A: 4.6e+08 L⁻¹

Q: What about the Ovary absolute size [2, 17] of the same compound?
A: 29.7 g

Q: And the Ovary relative size [2, 17]?
A: 0.040 g per kg final bw

Q: What about the Protein yield [2, 17] of the same compound?
A: 0.88 kg/day

Q: And the Red blood cells [2, 17]?
A: 6.39* ×10^12/L

Q: What about the Total cholesterol [2, 17] of the same compound?
A: 4.18* mmol/L

Q: And the Triglycerides [2, 17]?
A: 0.130 mmol/L

Q: And the Water consumption [2, 17]?
A: 94.6 kg/day

Q: What about the Dry matter intake [2, 17] of the same compound?
A: 22.8 kg/day

Q: What about the ALT [2, 18] of the same compound?
A: 24* U/L

Q: And the Albumin [2, 18]?
A: 35* g/L

Q: What about the Amylase [2, 18] of the same compound?
A: 31* U/L

Q: What about the Body weight [2, 18] of the same compound?
A: 670 kg

Q: What about the Body weight change [2, 18] of the same compound?
A: 36.6 kg

Q: What about the Ca [2, 18] of the same compound?
A: 2.40 mmol/L

Q: And the Energy corrected milk [2, 18]?
A: 24.7* kg/day

Q: And the Fat yield [2, 18]?
A: 0.89* kg/day

Q: And the Fibrinogen [2, 18]?
A: 1.00* g/L

Q: And the Haematocrit [2, 18]?
A: 27* %

Q: And the “Haemoglobin d56” value [2, 18]?
A: 103* g/L

Q: What about the “LDH d56” value [2, 18] of the same compound?
A: 1034* U/L

Q: And the Mean corpuscular haemoglobin [2, 18]?
A: 16 pg

Q: And the Milk yield [2, 18]?
A: 27.5 kg/day

Q: What about the “Monocytes d5” value [2, 18] of the same compound?
A: 0.43* ×10^9/L

Q: What about the Ovary absolute size [2, 18] of the same compound?
A: 25.8* g

Q: What about the Protein yield [2, 18] of the same compound?
A: 0.91 kg/day

Q: What about the Prothrombin time [2, 18] of the same compound?
A: 27.0* s

Q: What about the Red blood cells [2, 18] of the same compound?
A: 6.42* ×10^12/L

Q: And the Total cholesterol [2, 18]?
A: 4.18* mmol/L

Q: What about the Triglycerides [2, 18] of the same compound?
A: 0.124* mmol/L

Q: And the Water consumption [2, 18]?
A: 87.0* kg/day

Q: And the Dry matter intake [2, 18]?
A: 21.8* kg/day

Q: What about the “Number of cows with signs of liver chronic inflammation (out of 8)” value (from here on “Number of cows”) ([2]; 0.8× group (control 2)) of the same compound?
A: 0

Q: And the “Number of cows” value ([2]; 1× group (control 2))?
A: 3

Q: And the “DM intake less than in the control group” value ([2]; 2× group)?
A: 4%

Q: And the “Energy corrected milk yield increase compared with the control” value ([2]; 2× group)?
A: 7%

Q: And the “Number of cows” value ([2]; 2× group (control 2))?
A: 5

Q: And the Revertant colonies [3]?
A: No increase in the mean number of revertant colonies

Q: What about the Frequency of micronuclei ([4]; 164, 512 and 1,211 μg/mL, with and without S9‐mix) of the same compound?
A: no increase in the frequency of micronuclei

Q: What about the Cytotoxicity ([4]; up to 1,211 μg/mL) of the same compound?
A: No cytotoxicity

Q: What about the “Mutation frequencies (MF)” value [5] of the same compound?
A: No biologically significant increases in MF

Q: What about the NOAEL ([6]; females) of the same compound?
A: 600 mg 3‐NOP/kg bw per day

Q: And the NOAEL ([6]; males)?
A: 100 mg 3‐NOP/kg bw per day

Q: What about the Skin irritation potential [7] of the same compound?
A: skin irritant

Q: And the Eye irritation potential [8]?
A: eye irritant

Q: What about the “log KOW” value [9] of the same compound?
A: 0.399

Q: What about the “Health‐based guidance value (acceptable daily intake, ADI)” value ([10]; NOAEL 100 mg/kg bw per day, uncertainty factor of 100) of the same compound?
A: 1 mg 3‐NOP/kg bw per day

Q: And the “Overall NOAEL” value ([10]; subchronic toxicity studies in rats, mice and dogs)?
A: 100 mg/kg bw per day

Q: What about the “Decrease of CH4” value [11] of the same compound?
A: about 20%

Q: And the “Micronuclei, overall result” value [12]?
A: weak increase in micronuclei

Q: What about the “3‐NOP concentration remaining after 16 h” value ([13]; 1 mg/L, anaerobic, n = 6) of the same compound?
A: 0.7%

Q: What about the “3‐NOP concentration remaining after 16 h” value ([13]; aerobic control, n = 2) of the same compound?
A: 27.9%

Q: And the “3‐NOP concentration remaining after 16 h” value ([14]; 1 mg/L, anaerobic, n = 6)?
A: 1.0%

Q: What about the “3‐NOP concentration remaining after 16 h” value ([14]; aerobic control, n = 2) of the same compound?
A: 31.9%

Q: And the “Radioactivity in the non‐dissolved fractions” value ([15]; 2.2 mg/L)?
A: ≤ 5.5%

Q: What about the “3‐NOP concentration remaining at t = 24 h” value ([15]; 2.2 mg/L, anaerobic) of the same compound?
A: 0%

Q: What about the “Radioactivity in the non‐dissolved fractions” value ([15]; 23 mg/L) of the same compound?
A: 7%

Q: And the “3‐NOP concentration remaining at t = 24 h” value ([15]; 23 mg/L, anaerobic)?
A: < 0.1%

Q: And the “Radioactivity in the trapped gas phases” value ([15]; 23 or 2.2 mg/L, up to 24 h at 38°C, anaerobic, pH about 6.2)?
A: ≤ 0.1 % of the total radioactivity

Q: And the “3‐NOP concentration remaining” value ([15]; after 6 h)?
A: 54%

Q: What about the “3‐NOP concentration remaining” value ([15]; after 12 h) of the same compound?
A: 6%

Q: And the “Abiotic degradation of 3‐NOP to propane‐1,3‐diol” value ([15]; control samples (no or only minor))?
A: 9.8%
